Measured values of several laboratories.
Each line is one published result; the experiments were not run side by side.
Observed: cell growth or viability

| Structure (SMILES) | cell line | test | conditions | quantity | value |
| --- | --- | --- | --- | --- | --- |
| CCOC(=O)C1=C(CN2CCC[C@@H]2C(=O)Nc2cccc(B(O)O)c2)NC(c2nccs2)=N[C@H]1c1ccc(F)cc1Br | HePAD38 | CCK-8 | 6 days | CC50 | 18.4 µM |
| CCOC(=O)c1cnc2c([N+](=O)[O-])cc(C(F)(F)F)cc2c1NCc1ccc(C(F)(F)F)cc1 | HEK293 | resazurin | 72 h | CC50 | ~9 µM |
| NC(=S)NN=Cc1ccc(OC(=O)CN2C(=O)CSC2=O)c(Cl)c1 | HEK293 | MTT | 50 µg/mL, 24 h | viability | > 70% |
| Nc1ccn([C@@H]2O[C@H](CO)[C@@H](O)C2(F)F)c(=O)n1 | HEK293 | MTT | 0.625 µg/mL, 24 h | viability | 83.8% |
| CC(C)[C@@H](C)Nc1nc(-c2cccs2)nc(Cl)c1-c1c(F)cc([N+](=O)[O-])cc1F | HEK293 | resazurin | 48 h | CC50 | 20.2 µM |
| Cc1ccc(S(=O)(=O)NNc2ccc([N+](=O)[O-])cc2[N+](=O)[O-])cc1 | HEK293 | MTT | 62.5 µg/mL | viability | 82.7% |
| C#Cc1cc(F)c(-c2c(Cl)nc(-c3cccs3)nc2NCC2(C)N=N2)c(F)c1 | HEK293 | resazurin | 48 h | CC50 | > 20 µM |
| CCOc1cc(C=NNC(N)=S)ccc1OC(=O)CN1C(=O)CSC1=O | HEK293 | MTT | 40 µg/mL, 24 h | viability | > 70% |
| CCOC(=O)C1=C(CN2CCC[C@@H]2C(=O)Nc2ccc(B(O)O)cc2)NC(c2nccs2)=N[C@H]1c1ccc(F)cc1Br | HePAD38 | CCK-8 | 6 days | CC50 | 26.5 µM |
| CC(C)(C)CNc1nc(-c2cccs2)nc(Cl)c1-c1c(F)cc(C#N)cc1F | HEK293 | resazurin | 48 h | CC50 | > 50 µM |
